Published values from different studies.

Compound	target or system	assay	system	conditions	endpoint	value
O=C(Nc1cncc(-c2nc3ccccc3o2)c1)c1cc([N+](=O)[O-])c(N2CCNCC2)cc1Cl		metabolic stability	CD-1 mouse, liver microsomes	1 µM, 1 h, pH 7.4	scaled CLint	10 mL/min/kg
COC[C@@H](Cc1ccc(OC)c(OC)c1)[C@@H](COC)Cc1ccc(OC)c(OC)c1	Huh7.5	cell growth or viability, MTT			CC50	5 mM
CCn1cnc2c(=O)[nH]c(N)nc21.NCCNCCN.[Pt+2]	CCRF-CEM	cell growth or viability, WST-1			IC50	> 0.1 mM
COc1ccc(CC(CC(=O)O)C(=O)O)cc1OC (stereo not drawn)	Huh7.5	cell growth or viability, MTT			CC50	> 5 mM
CN1CCN(c2nc(-c3ccccn3)nc3ccccc23)CC1		metabolic stability	mouse, liver microsomes		microsomal CLint	19 µL/min/mg
NC(=O)c1cnc2[nH]ccc2c1N[C@@H]1[C@@H]2CC3C[C@H]1C[C@@](O)(C3)C2	ATP-binding cassette sub-family C member 4 (ABCC4, Homo sapiens, UniProt O15439)	transporter uptake, inhibitor, radiometric	Sf9	100 µM, 5 min, pH 7, cell membranes	inhibition	< 50%
O=C(Nc1cccc(-c2ncco2)c1)c1cc([N+](=O)[O-])c(F)cc1F		metabolic stability	CD-1 mouse, liver microsomes	1 µM, 1 h, pH 7.4	scaled CLint	2200 mL/min/kg
Oc1c(Br)cc(Cl)c2cccnc12			Sprague-Dawley rat, plasma	oral, 20 mg/kg	Vd/F	39.9 L/kg
Fc1ccc(Nc2nc(-c3ccccn3)nc3ccccc23)cc1		metabolic stability	mouse, liver microsomes		microsomal CLint	138 µL/min/mg
